Data taken from PMC3943421 (Biochemistry, 2012).
Read-outs that look alike come from different tables or passages of the source. Values belong to the compound of their own block, whether it stands above or below them. Square brackets hold non-standard residues; d marks the D form. Peptide text beside a SMILES is read from it. pY = N[C@@H](Cc1ccc(OP(=O)(O)O)cc1)C(=O)O

Columns and labels:
[1] = target: FPRck-inhibited thrombin (anion-binding exosite II) (Homo sapiens, UniProt P00734); assay: Surface plasmon resonance; details: SPR; for measurable binding to thrombin (in words): HBS-EP+, 25°C (Figure 3)
How it was run: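 Biotinylated peptides captured on streptavidin chips at 150 RU after three 60 s 1 M NaCl/50 mM NaOH conditioning pulses, with blank reference cells. HBS-EP+ (10 mM HEPES pH 7.4, 150 mM NaCl, 0.05% P20, 3 mM EDTA), 25°C. Serial thrombin injections for 20 s at 50 μl/min, 30 s dissociation, no regeneration. Buffer-only and reference signals subtracted. Equilibrium 1:1 Langmuir Kd from three replicates with fresh dilutions.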

[2] = target: wild-type γ′ peptide (fibrinogen γ′ chain 410-427, both tyrosines phosphorylated); assay: SPR
[3] = target: wild-type γ′ peptide (fibrinogen γ′ chain 410-427, both tyrosines phosphorylated); assay: SPR; remark: listed apart in the source
[4] = target: wild-type γ′ peptide (fibrinogen γ′ chain 410-427, both tyrosines phosphorylated); assay: SPR; remark: listed apart in the source
[5] = target: wild-type γ′ peptide (fibrinogen γ′ chain 410-427, both tyrosines phosphorylated); assay: SPR; remark: listed apart in the source
[6] = target: γ′ analog peptide #1; assay: SPR
[7] = target: γ′ analog peptide #2; assay: SPR
[8] = target: wild-type γ′ peptide (fibrinogen γ′ chain 410-427, both tyrosines phosphorylated); assay: SPR; remark: listed apart in the source
[9] = target: γ′ analog peptide #3; assay: SPR
[10] = target: γ′ analog peptide #5 (Asp419Asn); assay: SPR
[11] = target: γ′ analog peptide #7; assay: SPR
[12] = target: γ′ analog peptide #12 (amino terminal three charges substituted); assay: SPR
[13] = target: γ′ analog peptide #13 (carboxyl terminal three charges substituted); assay: SPR
[14] = target: γ′ analog peptide #6 (pTyr422Tyr); assay: SPR
[15] = target: γ′ analog peptide #4 (pTyr418Tyr); assay: SPR
[16] = target: γ′ analog peptide #9 (Asp426Asn); assay: SPR
[17] = target: γ′ analog peptide #8; assay: SPR

Kd ([1]; Kd (mean ± standard error of the mean), [NaCl] 150 mM, 25°C): 0.488 ± 0.042 µM
Compound: CC(C)C[C@H](NC(=O)[C@H](CC(=O)O)NC(=O)[C@H](CC(=O)O)NC(=O)[C@H](CCC(=O)O)NC(=O)[C@@H]1CCCN1C(=O)[C@H](Cc1ccc(OP(=O)(O)O)cc1)NC(=O)[C@H](CC(C)C)NC(=O)[C@H](CO)NC(=O)[C@H](CC(=O)O)NC(=O)[C@H](Cc1ccc(OP(=O)(O)O)cc1)NC(=O)[C@H](CCC(=O)O)NC(=O)[C@@H](NC(=O)[C@H](CCC(=O)O)NC(=O)[C@H](C)NC(=O)[C@@H]1CCCN1C(=O)[C@H](Cc1c[nH]cn1)NC(=O)[C@H](CCC(=O)O)NC(=O)[C@@H]1CCCN1)[C@@H](C)O)C(=O)O [Wild-type] (H-PEHPAETE[pY]DSL[pY]PEDDL-OH)

Kd [2]: 120 µM | Kd [3]: 6.05 µM | Kd [4]: 0.488 µM | Kd [5]: 18.6 µM | Kd [6]: 0.441 µM | Kd [7]: 0.485 µM | Kd [8]: 0.44 µM | Kd [9]: 0.541 µM | Kd [10]: 0.705 µM | Kd [11]: 0.582 µM | Kd [12]: 1.97 µM | Kd [13]: 3.19 µM | Kd [14]: 0.702 µM | Kd [15]: 0.583 µM | Kd [16]: 0.465 µM | Kd [17]: 0.608 µM
Compound: FPRck-inhibited thrombin (enzyme)

measurable binding to thrombin (in words) [1]: complete absence of measurable binding
Compound: PEHPAETE YNSL YPEDDL [#10]

measurable binding to thrombin (in words) [1]: no measurable interaction with thrombin
Compound: PQHPAQTQpYDSLpYPQNNL [#11]
